The values below come from ChEMBL document CHEMBL1128328, “Identification of efficient pentapeptide substrates for the tyrosine kinase pp60c-src” (J Med Chem, 1995).

The target in data set [1] is Proto-oncogene tyrosine-protein kinase Src (Homo sapiens) (UniProt P12931). In words: Incorporation of 32P into phosphopeptide product (1 mM) in pp60c-src phosphorylation assay. Summed up:
(§1)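 Human pp60c-src (baculovirus/SF9 recombinant, partially purified), 10 units in 40 µL; 138 mM MOPS pH 7.1, 0.64 mM MgCl2 (calculated free Mg2+ 0.44 mM), BSA 0.37 mg/mL, 200 µM [γ-32P]ATP, 20 µM ADP; peptide at 1 or 3 mM final; 30 min, 30 °C; acid molybdate quench; PEI-cellulose column, 1 M LiCl elution, Cerenkov counting; triplicate, no-peptide blank subtracted.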

Data set [2] shares this target. In words: Incorporation of 32P into phosphopeptide product (3 mM) in pp60c-src phosphorylation assay. The procedure, abridged: as §1
Data set [3] deals with CC[C@H](C)[C@H](NC(=O)[C@H](CCC(=O)O)NC(=O)[C@H](CCC(=O)O)NC(=O)[C@H](CCC(=O)O)NC(=O)[C@H](C)N)C(=O)N[C@@H](Cc1ccc(O)cc1)C(=O)NCC(=O)N[C@@H](CCC(=O)O)C(=O)N[C@@H](Cc1ccccc1)C(=O)N[C@@H](CCC(=O)O)C(=O)N[C@@H](C)C(=O)N[C@@H](CCCCN)C(=O)N[C@@H](CCCCN)C(=O)N[C@@H](CCCCN)C(=O)N[C@@H](CCCCN)C(=O)O. In words: (§2) Maximum enzyme velocity(Vmax) of peptide phosphorylation by pp60src. The procedure, abridged: (§3)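 Same pp60c-src reaction (pH 7.1 MOPS, 200 µM [γ-32P]ATP, 20 µM ADP, 30 min, 30 °C, PEI-cellulose/Cerenkov readout). Two peptide levels, near and ~10× estimated Km (200 µM/2 mM, 25/300 µM, or 50 µM/1 mM depending on peptide). Initial velocities in 4–6 repeats per level, minus zero-time blank. Apparent values from Cornish-Bowden direct linear plot.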

In data set [4] the test system is CC[C@H](C)[C@H](NC(=O)[C@H](C)NC(=O)[C@H](CC(=O)O)NC(=O)[C@H](CCC(=O)O)NC(C)=O)C(=O)N[C@@H](Cc1ccc(O)cc1)C(N)=O. The description is as §2. The procedure, abridged: as §3
The subject of data set [5] is CC[C@H](C)[C@H](NC(C)=O)C(=O)N[C@@H](Cc1ccc(O)cc1)C(=O)NCC(=O)N[C@@H](CCC(=O)O)C(=O)N[C@@H](Cc1ccccc1)C(N)=O. The data set is described as §2. Summed up: as §3
Data set [6] relates to CC[C@H](C)[C@H](NC(=O)[C@H](CCC(=O)O)NC(=O)[C@H](CCC(=O)O)NC(=O)[C@H](CCC(=O)O)NC(=O)[C@H](C)N)C(=O)N[C@@H](Cc1ccc(O)cc1)C(=O)NCC(=O)N[C@@H](CCC(=O)O)C(=O)N[C@@H](Cc1ccccc1)C(=O)N[C@@H](CCC(=O)O)C(=O)N[C@@H](C)C(=O)N[C@@H](CCCCN)C(=O)N[C@@H](CCCCN)C(=O)N[C@@H](CCCCN)C(=O)N[C@@H](CCCCN)C(=O)O. In words: (§4) Michaelis-Menten (Km) constant for peptide phosphorylation by pp60src. The procedure, abridged:
as §3

Data set [7] deals with CC[C@H](C)[C@H](NC(=O)[C@H](C)NC(=O)[C@H](CC(=O)O)NC(=O)[C@H](CCC(=O)O)NC(C)=O)C(=O)N[C@@H](Cc1ccc(O)cc1)C(N)=O. The data set is described as §4. The procedure, abridged:
as §3

The subject of data set [8] is CC[C@H](C)[C@H](NC(C)=O)C(=O)N[C@@H](Cc1ccc(O)cc1)C(=O)NCC(=O)N[C@@H](CCC(=O)O)C(=O)N[C@@H](Cc1ccccc1)C(N)=O. Described as §4. Summed up: as §3

Take `CC[C@H](C)[C@H](NC(=O)[C@H](CCC(=O)O)NC(=O)[C@H](CCC(=O)O)NC(=O)[C@H](CCC(=O)O)NC(=O)[C@H](C)N)C(=O)N[C@@H](Cc1ccc(O)cc1)C(=O)NCC(=O)N[C@@H](CCC(=O)O)C(=O)N[C@@H](Cc1ccccc1)C(=O)N[C@@H](CCC(=O)O)C(=O)N[C@@H](C)C(=O)N[C@@H](CCCCN)C(=O)N[C@@H](CCCCN)C(=O)N[C@@H](CCCCN)C(=O)N[C@@H](CCCCN)C(=O)O`: in data set [1], the CPM x1000 was determined as 702.

In the case of Ac-DAEYA-NH2, in data set [2], the CPM x1000 worked out at 23.4.

In the case of Ac-EDAEYA-NH2, the CPM x1000 in data set [2] stood at 28.5.

Ac-EDAIY-NH2 returned a CPM x1000 in data set [1] of 403.

Regarding Ac-EGTYG-NH2, the CPM x1000 in data set [1] came out at 63.5; in data set [2], 89.5.

For the compound Ac-GEGTYGV-NH2, the CPM x1000 in data set [2] was 120.

As for Ac-IYGEF-NH2, the CPM x1000 in data set [1] was found to be 497.

In data set [2], H-RRLIEDAEYAARG-OH registered a CPM x1000 of 80.3.

In general, Vmax refers to the top rate of the reaction or transport when substrate is in excess. For orientation: Km means the concentration of substrate that gives half-maximal velocity. Take “Proto-oncogene tyrosine-protein kinase Src (Homo sapiens) (from UniProt P12931)”: the Vmax amounted to 3.06 µM/min/mg in data set [3], 1.86 µM/min/mg in data set [4] and 1.02 µM/min/mg in data set [5]. For the same compound, the Km in data set [6] was found to be 100 µM; in data set [7], 880 µM; in data set [8], 368 µM.
